{"source": "paper PMC9066168", "about": "(RSC Advances, 2019)", "assay_type_in_all_cases": "cell-based", "key": {"[1]": {"test_system": "Staphylococcus epidermidis (MTCC 435)", "settings": "0.1 mL of 50 mg mL^-1 in DMSO per 8 mm well, 18-24 h; NA = no activity"}, "[2]": {"test_system": "human osteosarcoma cell line MG63", "assay": "Antitumor MTT assay"}, "[3]": {"test_system": "methicillin resistant Staphylococcus aureus (MRSA)", "assay": "microbe, parasite or virus in culture", "settings": "for diameter of the inhibition zone, MRSA: 0.1 mL of 50 mg mL^-1 in DMSO per 8 mm well, 18-24 h, NA = no activity"}, "[4]": {"test_system": "Staphylococcus epidermidis (MTCC 435)", "assay": "Minimum inhibitory concentration, agar dilution method", "settings": "MTCC435, 24 h, read-out: Minimum inhibitory concentration, S. epidermidis"}, "[5]": {"test_system": "Enterococcus faecalis (MTCC 439)", "assay": "Minimum inhibitory concentration, agar dilution method", "settings": "MTCC439, 24 h, read-out: Minimum inhibitory concentration, E. faecalis"}, "[6]": {"test_system": "Shigella flexneri (MTCC 1457)", "assay": "Minimum inhibitory concentration, agar dilution method", "in_short": "(§1)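 Bacteria were grown from a loopful in broth at 37 °C for 4 h and adjusted to McFarland turbidity, about (1 to 2) × 10^8 CFU per mL. Test compound in DMSO was mixed into Muller Hinton agar over 0.001–2 mg mL−1. Plates were swab-inoculated with 0.1 mL culture and held at 37 °C for 24 h. MIC was the lowest concentration preventing visible growth, with DMSO as control.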"}, "[7]": {"test_system": "Enterococcus faecalis (MTCC 439)", "assay": "microbe, parasite or virus in culture"}, "[8]": {"test_system": "methicillin resistant Staphylococcus aureus (MRSA)", "assay": "Minimum inhibitory concentration, agar dilution method", "settings": "24 h, read-out: Minimum inhibitory concentration, MRSA", "in_short": "as §1"}, "[9]": {"test_system": "Shigella flexneri (MTCC 1457)", "assay": "microbe, parasite or virus in culture"}, "[10]": {"test_system": "Staphylococcus aureus (MTCC 740)", "assay": "Minimum inhibitory concentration, agar dilution method", "settings": "MTCC740, 24 h, read-out: Minimum inhibitory concentration, S. Aureus"}, "[11]": {"test_system": "Staphylococcus aureus (MTCC 740)", "settings": "0.1 mL of 50 mg mL^-1 in DMSO per 8 mm well, 18-24 h; NA = no activity"}, "[12]": {"test_system": "Candida albicans (MTCC 227)", "assay": "microbe, parasite or virus in culture", "settings": "for diameter of the inhibition zone, C. albicans: 0.1 mL of 50 mg mL^-1 in DMSO per 8 mm well, 18-24 h, NA = no activity"}, "[13]": {"test_system": "Candida albicans (MTCC 227)", "assay": "Minimum inhibitory concentration, agar dilution method", "settings": "Muller Hinton agar, 25 °C, 24 h"}, "[14]": {"settings": "0.1 mL of 50 mg mL^-1 in DMSO per 8 mm well, 18-24 h, NA = no activity"}}, "note": "Marks after values point to notes of the source that are not given here.", "data": [{"compound": "O=c1cc[nH]c(=S)[nH]1", "note": "[tucH2, 2-thiouracil, reference compound]", "values": [{"measurement": "diameter of the inhibition zone, S. epidermidis", "setting": "[1]", "result": "inactive"}, {"measurement": "IC50", "setting": "[2]; Homo sapiens, MG-63, 24 h", "result": 44.3, "unit": "µM"}]}, {"compound": "CNC(C)C1CCC(N)C(OC2C(N)CC(N)C(OC3OCC(C)(O)C(NC)C3O)C2O)O1", "note": "(stereo not drawn) [Gentamicin, reference compound]", "values": [{"measurement": "diameter of the inhibition zone, MRSA", "setting": "[3]", "result": "33 ^d mm"}, {"measurement": "zone of inhibition at 50 µg/mL", "setting": "[3]; Staphylococcus aureus, MRSA, read-out: diameter of the inhibition zone, MRSA", "result": 33, "unit": "mm"}, {"measurement": "diameter of the inhibition zone, S. epidermidis", "setting": "[1]", "result": "25 ^d mm"}, {"measurement": "MIC", "setting": "[4]", "result": 30, "unit": "µg/mL"}, {"measurement": "MIC", "setting": "[5]", "result": 30, "unit": "µg/mL"}, {"measurement": "Minimum inhibitory concentration, S. flexneri", "setting": "[6]; Muller Hinton agar, 37 °C, 24 h", "result": 5, "unit": "µg/mL"}, {"measurement": "MIC", "setting": "[6]; Shigella flexneri, MTCC1457, 24 h, read-out: Minimum inhibitory concentration, S. flexneri, Muller Hinton agar, 37 °C, 24 h", "result": 7, "unit": "µg/mL"}, {"measurement": "diameter of the inhibition zone, E. faecalis", "setting": "[7]; [14]", "result": "27 ^d mm"}, {"measurement": "zone of inhibition at 50 µg/mL", "setting": "[7]; Enterococcus faecalis, MTCC439, read-out: diameter of the inhibition zone, E. faecalis", "result": 27, "unit": "mm"}, {"measurement": "MIC", "setting": "[8]", "result": 10, "unit": "µg/mL"}, {"measurement": "diameter of the inhibition zone, S. flexneri", "setting": "[9]; [14]", "result": "34.5 ^d mm"}, {"measurement": "zone of inhibition at 50 µg/mL", "setting": "[9]; Shigella flexneri, MTCC1457, read-out: diameter of the inhibition zone, S. flexneri", "result": 34.5, "unit": "mm"}, {"measurement": "MIC", "setting": "[10]", "result": 0.5, "unit": "µg/mL"}, {"measurement": "diameter of the inhibition zone, S. aureus", "setting": "[11]", "result": "26 ^d mm"}]}, {"compound": "S=c1cccc[nH]1", "note": "[PySH, pyridine-2-thione, reference compound]", "values": [{"measurement": "IC50", "setting": "[2]; Homo sapiens, MG-63, 24 h", "result": 29.7, "unit": "µM"}]}, {"compound": "purine-6-thione [purSH2, reference compound]", "values": [{"measurement": "diameter of the inhibition zone, MRSA", "setting": "[3]", "result": 18, "unit": "mm"}, {"measurement": "diameter of the inhibition zone, S. epidermidis", "setting": "[1]", "result": "inactive"}, {"measurement": "diameter of the inhibition zone, C. albicans", "setting": "[12]", "result": "inactive"}, {"measurement": "diameter of the inhibition zone, S. aureus", "setting": "[11]", "result": 13, "unit": "mm"}]}, {"compound": "S=c1[nH]c2ccccc2[nH]1", "note": "[BzimSH, benz-imidazoline-2-thione]", "values": [{"measurement": "diameter of the inhibition zone, C. albicans", "setting": "[12]", "result": 13, "unit": "mm"}]}, {"compound": "[Ag2(purSH2)2(dppm)2](NO3)2·2H2O [Complex 5]", "values": [{"measurement": "diameter of the inhibition zone, S. epidermidis", "setting": "[1]", "result": 12, "unit": "mm"}, {"measurement": "IC50", "setting": "[2]; MG63 cells, 24 h exposure, MTT, 570 nm", "result": 7.62, "unit": "µM"}, {"measurement": "diameter of the inhibition zone, C. albicans", "setting": "[12]", "result": 17, "unit": "mm"}, {"measurement": "Minimum inhibitory concentration, C. albicans", "setting": "[13]", "result": 50, "unit": "µg/mL"}, {"measurement": "diameter of the inhibition zone, S. aureus", "setting": "[11]", "result": 12, "unit": "mm"}]}, {"compound": "C[C@@H]1[C@H](O)[C@@H](C)/C=C/C=C/C=C/C=C/C=C/C=C/C=C/[C@H](O[C@@H]2O[C@H](C)[C@@H](O)[C@H](N)[C@@H]2O)C[C@@H]2O[C@](O)(C[C@@H](O)C[C@@H](O)[C@H](O)CC[C@@H](O)C[C@@H](O)CC(=O)O[C@H]1C)C[C@H](O)[C@H]2C(=O)O", "note": "[Amphotericin B]", "values": [{"measurement": "diameter of the inhibition zone, C. albicans", "setting": "[12]", "result": "34 ^d mm"}, {"measurement": "zone of inhibition at 50 µg/mL", "setting": "[12]; Candida albicans, MTCC227, read-out: diameter of the inhibition zone, C. albicans", "result": 34, "unit": "mm"}]}, {"compound": "c1ccc(P(c2ccccc2)c2ccccc2)cc1", "note": "[PPh3, triphenylphosphine, reference compound]", "values": [{"measurement": "IC50", "setting": "[2]; Homo sapiens, MG-63, 24 h", "result": "> 100", "unit": "µM"}]}]}
